According to the EternaBench riboswitch data:

Tested on: MS2 coat protein
Experiment: apparent Kd, MS2 coat protein; higher = weaker binding; RNA-MaP array
Method in brief: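 Sequenced DNA templates on an Illumina sequencing chip were transcribed into the designed RNAs. These were incubated at room temperature in Tris-HCl pH 7.5 buffer containing KCl, MgCl2, BSA, DTT, tRNA and Tween20 with fluorescently labeled MS2 coat protein at 1.5 nM to 3 μM, with or without input ligand. Apparent Kd is the median of binding-curve fits per cluster, and designs with fewer than 10 clusters measured were excluded.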

[1] = designed as: ON switch for flavin mononucleotide, no ligand
[2] = ligand present: flavin mononucleotide, designed as: ON switch for flavin mononucleotide
[3] = designed as: OFF switch for flavin mononucleotide, no ligand
[4] = ligand present: flavin mononucleotide, designed as: OFF switch for flavin mononucleotide
[5] = designed as: OFF switch for tryptophan, no ligand
[6] = ligand present: tryptophan, designed as: OFF switch for tryptophan

Sequence | apparent Kd [1] [nM] | apparent Kd [2] [nM] | apparent Kd [3] [nM] | apparent Kd [4] [nM] | other results
CUGUACAUGAGGAUCACCCAUGUUAGACCAGCUUAAAAUAUAAGAAGGUUGAGGGCUUGACCAACAAAGGAUAUUAUGUGACCA | 27.7 | 18.1 | – | – | –
ACCAUGUGACAGGAUAUGUUUCUCUCAAUAAACACAGAAGGGUCUACAUGAGGAUCACCCAUGUGUAUUCUACC | – | – | 72.6 | 64.3 | –
GACAGGAAAGGAUAUACAAAAUAGAUCAAACGCACACAAAGACAUGAGGAUCACCCAUGUAGAAGGUACUGACA | – | – | 11.3 | 9.76 | –
GAUAAAGUAGGAUAUACAUGAGGAUCACCCAUGUAGAGAGGAGAGCGUGCGAGAACCAGUAGAAGGACUAAACA | – | – | 13.9 | 12.4 | –
UAAAGGUUCCAGAAGGCCACGACUCGAUCCUGUGGAGGAUAUGGGACAUGAGGAUCACCCAUGUCUGGUGGAUUACAUCCCACA | 20.4 | 32.2 | – | – | –
UGAGGUAAGGAGAAGGUCCAACGAUGAAUUUAGGAAGGAUAUCCAACAUGAGGAUCACCCAUGUAAGGGUGCCCGAAGUCAGGA | – | – | 133 | 178 | –
UCCUCGUUAGGAUAUGCCCACAUACACAGUUGUGAACUCUGGCAGAAGGAACAUGAGGAUCACCCAUGUAUAUA | – | – | 89.3 | 230 | –
ACCCUGUGAGGAUAUUAUUAGCUCGGCCAUAAUAAGGAUAGUAAGAAGGCACAUGAGGAUCACCCAUGUAUCCU | – | – | 21.8 | 19.2 | –
AUCAAUAAUGUUAGGAUAUCUAGCUAUUUUAUGGUAGAGAAGGAACAUGAGGAUCACCCAUGUUGAGCUAUAUU | – | – | 8.45 | 8.82 | –
GAUUUUAGUGAAGGAUAUACAAACAACAUGAGGAUCACCCAUGUCUGGAAUGAUCGCAGGGCCCGGUAGAAGGUCAUCAGAAAG | – | – | 31.1 | 24 | –
CGGGCACAUGAGGAUCACCCAUGUAAGGAUAUGAACAGUUUUCACAGAGUUUCACUAUUCAGAAGGUACGUUUC | – | – | 24.2 | 20.8 | –
CACAUGUCAGGAUAUAGCGAUACAGUUCGACCACUUACUGCCUAGAAGGGACAUGAGGAUCACCCAUGUAAAAG | – | – | 26.1 | 61.2 | –
CUUACUCGUCUAGGAUAUCGAAUGCCAACAUGAGGAUCACCCAUGUGUGGGUUGAUCGUCUAGGCCGAGAAGGAGACUGCAAUC | – | – | 8.88 | 18.1 | –
AAGCUUCAACUUCAUUCACAUGAGGAUCACCCAUGUGAUCCGAGAAGGUUUCACUAGAAUUCUGAAAAGGAUAUCGAUCACAAU | – | – | 16.2 | 19.7 | –
CCGAUGAUGAUAGGAUAUCUAGGAGUUAAGACGCCGUCUACAUGAGGAUCACCCAUGUUUCGAUUAGAGAAGGAUCGGGAUUCG | 13.1 | 7.13 | – | – | –
CCAGCUAAAGGAUAUACUGCCGGUGUUAUGUAAUAAUUGCAACAUGAGGAUCACCCAUGUAGAAGGUAAGUGAA | – | – | 11 | 9.45 | –
CGUAUAGCAGGAUAUUGCAGCCGGCACAUGAGGAUCACCCAUGUCGAUGGUCCGCCAUAGCAAGAAGGGCUAGUAG | – | – | 85.7 | 57.1 | –
GCUCUAAGGGAGAAGGUCAUGUCGCAUCUUAGCGUUCACAUGAGGAUCACCCAUGUUAACUGUGUGAAGGAUAUCCUAGGCUGU | 358 | 125 | – | – | –
AGCGACAUGAGGAUCACCCAUGUACAUUCCCGAGGACCGGUACGGCCGCCACUCGAUGGAAGUGGUAGCAGCUUGGAUGGGCCUA | – | – | – | – | apparent Kd (designed as: ON switch for tryptophan, no ligand): 15.7 nM; apparent Kd (ligand present: tryptophan, designed as: ON switch for tryptophan): 26.7 nM
GACAUGAGGAUCACCCAUGUAUGUGGGACUGCGCAUUGAUACUAGGAUAUCUGCCCAGACGUGUGAGAGAAGGAGUACGGUAAA | 74.7 | 56 | – | – | –
UGGAGAUAGACGGCCGCCACUAACAUGAGGAUCACCCAUGUCGUCACGAAUGGAUGGCCCUAGAAUAGGACCGGGUCCGGAUUCA | – | – | – | – | apparent Kd [5]: 33.6 nM; apparent Kd [6]: 34.8 nM
ACAACAAAACAGAAGGCCUUAAAUUACAUGAGGAUCACCCAUGUUACACUAUACAAACAGAACAAGGAGGAUAUGUAAGACUGA | 19.9 | 8.65 | – | – | –
UUUAACAAGAACGUCCUGAGUGACAAGCUACGAGGACCGGUACGGCCGCCACUCGUACCAAAACAUGAGGAUCACCCAUGUUAAA | – | – | – | – | apparent Kd [5]: 17.4 nM; apparent Kd [6]: 17.8 nM
GGGUUAAAGCAGAAGGGUUACGGACAAAAUUAAACAGGAUAUGCCGUAAUACAUGAGGAUCACCCAUGUCAUACGUCAUCAGGG | 18.9 | 16 | – | – | –
CUGUUACAUGAGGAUCACCCAUGUGAGCGGUUGCUAGGAUAUCGCCAUUGGUGGUUCGGACGAGAAGGAGCUAAAA | 150 | 67.2 | – | – | –
AAAGCAGUAGGAUAUACAGUCAUCCGACAGAUAGCGUAAAGACAUGAGGAUCACCCAUGUAGAAGGACUGUAAA | – | – | 6.35 | 6.28 | –
